# MC4R antag cAMP: antagonists of human melanocortin 4 receptor (MC4R); MC4R-expressing cells, MTII-stimulated cAMP, LANCE TR-FRET; actives 0.48% (n = 360,000); inhibition, % at 6.5 µM; AID 540295;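 active means inhibition above its plate's cutoff, the mean of tested wells on that plate plus 3 SD, cut at about 29% in these data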;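 further: 0% = Melanotan II alone and 100% = Melanotan II plus saturating MCL0020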
#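 System: U2OS-MC4R stable cell line; Technique: Eu-cAMP/anti-cAMP TR-FRET, emission 671 nm; Repeats: single well per compound; Also added: Melanotan II; Dosing: one concentration, 6.5 µM nominal; Schedule: 30-min compound, 1-h challenge, 1-h detection, room temperature.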
# Beta2AR agonist: agonists of human beta-2 adrenergic receptor inducing internalization | P07550 | Am2.2-beta2AR cells, FAP receptor internalization, flow cytometry | response, % (no concentration beside the values) | actives 0.43% (n = 340,000);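 active means response above a set limit, near 3 SD of response in nonfluorescent compounds, cut at about 42% in these data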
# ABHD5-PLIN5 inh: blocks binding of human ABHD5 to perilipin-5; Q00G26+Q8WTS1; inhibition, % at 4 µM; Split G. princeps luciferase complementation, luminescence, 4 h; AID 602281; actives 0.78% (n = 360,000);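 active means inhibition above the mean inhibition across every tested compound plus 3 SD, cut at about 22% in these data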;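 further: 0% = DMSO only wells and the 100% control is not disclosed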
# Target sequence (Q00G26 whole entry, looked up): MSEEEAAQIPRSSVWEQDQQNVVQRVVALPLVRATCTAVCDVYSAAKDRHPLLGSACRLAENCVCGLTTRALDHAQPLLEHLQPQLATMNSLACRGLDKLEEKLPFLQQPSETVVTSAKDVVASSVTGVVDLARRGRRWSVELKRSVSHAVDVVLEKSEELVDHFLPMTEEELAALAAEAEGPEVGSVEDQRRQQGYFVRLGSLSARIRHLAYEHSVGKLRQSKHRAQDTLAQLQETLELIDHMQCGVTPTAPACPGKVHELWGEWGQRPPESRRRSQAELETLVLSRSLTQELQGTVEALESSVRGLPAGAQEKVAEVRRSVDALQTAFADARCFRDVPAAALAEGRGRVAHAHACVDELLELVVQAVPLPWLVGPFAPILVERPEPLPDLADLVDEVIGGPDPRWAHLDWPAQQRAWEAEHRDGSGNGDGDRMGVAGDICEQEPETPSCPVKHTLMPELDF
# Target sequence (Q8WTS1 whole entry, looked up): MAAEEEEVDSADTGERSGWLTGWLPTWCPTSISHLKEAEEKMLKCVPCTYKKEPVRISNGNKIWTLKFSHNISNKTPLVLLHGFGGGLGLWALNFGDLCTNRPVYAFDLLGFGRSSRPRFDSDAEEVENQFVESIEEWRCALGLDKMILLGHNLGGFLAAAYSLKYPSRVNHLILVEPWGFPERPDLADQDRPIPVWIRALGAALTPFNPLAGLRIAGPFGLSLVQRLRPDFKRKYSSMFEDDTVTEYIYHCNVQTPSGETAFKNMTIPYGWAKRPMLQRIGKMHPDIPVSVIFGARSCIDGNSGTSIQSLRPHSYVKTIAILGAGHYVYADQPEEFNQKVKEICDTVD
# PfGluPho inh: PfG6PD (Plasmodium falciparum) enzyme inhibition; PfGluPho enzyme, NADPH resazurin-diaphorase fluorescence; actives 0.78% (n = 350,000); inhibition, % at 20 µM; AID 504690;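 active means inhibition reaching at least a set limit at 20 µM in the primary screen, cut at about 59% in these data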;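 further: 0% = DMSO wells with substrate and 100% = DMSO wells lacking glucose-6-phosphate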
# MC4R barr agon: agonists of human melanocortin 4 receptor (MC4R) beta-arrestin. actives 0.98% (n = 360,000). activation, % at 8.9 µM. P32245. U2OS MC4R beta-arrestin complementation, luminescence; percent of melanotan II response, DMSO zero;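 active means activation above a per-plate cutoff, the mean activation of sample wells on that plate plus 3 SD, cut at about 8% in these data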
# ABHD5 PLIN5 conf: confirmation of human ABHD5-PLIN5 interaction inhibitors. shares compounds with ABHD5-PLIN5 inh. inhibition, % at 4 µM. actives 67% (n = 2,200). biochemical ABHD5-PLIN5 interaction, luminescence; in the data active means inhibition above about 23%;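 further: 0% = DMSO vehicle wells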
# HNF4 split-luc: active in HNF4 split-luciferase counter-screen for ABHD5-PLIN5 inhibitors | shares compounds with ABHD5-PLIN5 inh | HNF4 dimerization, luminescence, biochemical | inhibition, % at 4 µM | actives 77% (n = 2,200);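 active means mean inhibition across replicate wells exceeding the computed hit threshold, cut at about 13% in these data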;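 further: light from luciferase halves that rejoin when HNF4 fusion proteins dimerize; 0% = DMSO only wells and the 100% control is not given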
# An asterisk follows results filed as active; . = not tested or not shown. Hits are enriched below; roughly 3% of the tested compounds scored in any of these assays.
SMILES,MC4R antag cAMP,Beta2AR agonist,ABHD5-PLIN5 inh,PfGluPho inh,MC4R barr agon,ABHD5 PLIN5 conf,HNF4 split-luc
Cn1c(=O)[nH]c(=O)c2c1nc(SCC(O)CO)n2Cc1ccccc1Cl (configuration not stated),-4,18,39*,0,-1,4,4
O=C(c1ccc(S(=O)(=O)NCc2ccco2)cc1)N1CCCC1,-3,0,-1,-10,1,.,.
CNc1ccc(Br)cc(C(=O)/C=C/c2cc(OC)ccc2OC)c1=O,6,10,26*,50,-2,63*,58*
COCCn1c(N)c(Sc2ccc([N+](=O)[O-])cc2)c(=O)[nH]c1=O,-1,4,-2,-7,-2,.,.
CCc1c(C2(O)CCCCC2)[nH]c2ccc(C(=O)OC)cc12,9,-6,3,-5,2,.,.
CCN(CC(=O)Nc1ccc(S(=O)(=O)N2CCCC2)cc1)CC(=O)Nc1ccccc1C(F)(F)F,8,9,-7,14,-1,.,.
COc1ccc(-n2nc(C(=O)NCC(=O)N3CCC(C)CC3)c3ccccc3c2=O)c(OC)c1,5,-6,0,31,-1,.,.
COc1ccc(C(=O)/C=C2/C(=O)Nc3ccccc32)c(OC)c1,-9,23,69*,21,-3,95*,98*
CCN1CCN(CC(O)COC(c2ccccc2)c2ccccc2C)CC1 (configuration not stated),-5,-2,0,-4,0,.,.
COc1ccc(CNC(=O)c2nc(S(=O)(=O)Cc3ccccc3)ncc2Cl)cc1,13,28,41*,-12,-3,89*,103*
O=[N+]([O-])c1ccc(SCCc2ccccn2)cc1,8,-12,-2,43,-3,.,.
CC(=O)Nc1cccc(C(=O)/C=C/c2ccc(Br)cc2)c1,-10,67*,79*,-1,-2,94*,88*
Cc1ccc(NN2C(=O)C=C(c3ccccc3)C2=O)cc1,-16,.,92*,45,2,100*,105*
CC(C)(C)OC(=O)N1CCCC(C(=O)Nc2ccc(C(=O)NC3CC3)cc2)C1 (configuration not stated),4,2,35*,13,0,2,5
Nc1nc(Nc2ccccc2)nc(NCc2ccco2)c1[N+](=O)[O-],-4,10,4,12,2,.,.
CCCCC1Cc2[nH][nH]c(=O)c2C(c2ccc(F)cc2)O1 (configuration not stated),.,.,3,.,.,.,.
O=C(CSc1nc2cc(Cl)ccc2s1)N1CCN(C(=O)c2ccco2)CC1,-3,5,4,0,-2,.,.
O=C(/C=C/Nc1ccccc1F)c1ccc(Br)cc1,2,-3,2,6,-2,.,.
Cc1ccc(O)c(C(=O)c2cnc3c(c2)c(C)nn3-c2ccccc2)c1,0,-5,-10,2,-1,.,.
Cc1ccc(N2CC(NC(=O)C(=O)c3c(C)[nH]c4ccccc34)CC2=O)cc1C (configuration not stated),-3,6,-19,-3,1,.,.
CC(=O)OCC1=C(C(=O)O)N2C(=O)C(NC(=O)CCn3nc(C(F)(F)F)c(Br)c3C3CC3)C2SC1 (configuration not stated),0,-4,47*,3,-1,42*,8
N=C1/C(=C\c2ccc(-c3cc(Cl)cc(Cl)c3)o2)C(=O)N=C2SC=C(c3ccccc3)N12,14,9,1,7,-3,.,.
CCCCOC(=O)/C=C\C(=O)NC(N)=O,5,7,51*,7,-2,71*,57*
N#Cc1ccc(C(C(=O)NC2CCCCC2)n2c(=O)c(-c3ccco3)nc3ccccc32)cc1 (configuration not stated),.,.,82*,.,.,84*,32*
COc1cc2c(cc1OC)C(C)N(C(=O)c1cc3c(s1)-c1ccccc1OC3)CC2 (configuration not stated),4,0,-4,25,-1,.,.
SMILES,MC4R antag cAMP,Beta2AR agonist,ABHD5-PLIN5 inh,PfGluPho inh,MC4R barr agon,ABHD5 PLIN5 conf,HNF4 split-luc
NS(=O)(=O)c1ccc(N=Nc2ccc(O)c3ncccc23)cc1,1,15,24*,-2,-4,29*,20*
O=C1/C(=C/c2ccc(O)cc2)COc2ccccc21,12,-4,25*,-22,0,50*,60*
Cc1[nH]nc2c1C(c1ccc(-c3ccc(Cl)cc3)o1)C(C#N)=C(N)O2 (configuration not stated),3,-1,28*,5,-3,17,44*
OC(CNCC1CCCO1)Cn1c2ccc(Cl)cc2c2cc(Cl)ccc21 (configuration not stated),-7,33,35*,14,8.9*,13,8
COC(=O)CSc1nnc(CNC(=O)c2ccc(OC)c(OC)c2)n1C,7,11,-2,1,3,.,.
Cc1ccc(-c2csc3nc(C)n(-n4c(C)ccc4C)c(=O)c23)o1,25,8,52*,13,1,25*,54*
O=C(NCc1ccc2c(c1)OCO2)c1ccccc1Cl,4,1,3,-6,1,.,.
O=C(COC(=O)/C=C/c1ccccc1[N+](=O)[O-])Nc1ccc2[nH]c(=O)[nH]c2c1,-5,-3,5,26,-1,.,.
COC(=O)c1c(NC(=O)Cc2ccc(OC)c(S(=O)(=O)N3CCOCC3)c2)sc(C)c1C,19,17,0,9,-2,.,.
Cc1ccc2[nH]c(=O)c(CN(Cc3ccco3)S(=O)(=O)c3c(C)ccc4nsnc34)cc2c1,18,13,25*,6,2,33*,43*
O=C(COC(=O)c1ccccc1Nc1ccccc1)c1ccccc1,8,14,-14,-5,1,.,.
CCCc1nc(C)c2c(=O)[nH]c(-c3cc(S(=O)(=O)N4CCN(CC)CC4)ccc3OCC)nn12,4,1,62*,12,1,68*,29*
CCCCC1Cc2[nH][nH]c(=O)c2C(c2ccc(Cl)cc2)O1 (configuration not stated),.,.,28*,.,.,6,25*
CCCOC(=O)CSc1nnc(-c2cc(OC)c(OC)c(OC)c2)o1,-11,3,74*,-11,-2,5,3
CCN(CC)CCC(C)OC(c1ccccc1)c1ccccc1 (configuration not stated),17,14,24*,-1,-1,77*,31*
